Measured values from ChEMBL document CHEMBL4270646, “Novel antimalarial chloroquine- and primaquine-quinoxaline 1,4-di-N-oxide hybrids: Design, synthesis, Plasmodium life cycle stage profile, and preliminary toxicity studies” (Eur J Med Chem, 2018).

System: Plasmodium falciparum
Assay: Antiplasmodial activity against chloroquine-sensitive Plasmodium falciparum 3D7 infected in human red blood cells assessed as reduction in parasite growth after 48 hrs by Hoechst 33342 staining based flow cytometric analysis
Type: functional, organism-based
Conditions: 3D7, 48 h
How it was run: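 Ring-stage cultures (>80% rings) at 1% parasitaemia in A+ human erythrocytes, 2% haematocrit. Medium RPMI 1640 with 10% A+ serum, 37°C, 5% CO2/5% O2. Compounds in DMSO at 1.56–100 µg/mL final, DMSO ≤1%. After 48 h, cells stained with Hoechst 33342 and 1×10^4 counted by flow cytometry. IC50 from logistic dose-response regression; three independent experiments in triplicate.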

COc1cc(NC(C)CCCNC(=O)c2c(C)[n+]([O-])c3ccccc3[n+]2[O-])c2ncccc2c1 (stereo unspecified)
IC50: 67.2 µM
